In ChEMBL document CHEMBL1145894, “Anti-herpes simplex virus activity of substituted 1-hydroxyacridones” (J Med Chem, 2003):
pEC50: −log10 of the molar value. Activity calls are given as the source filed them. The rule behind the calls is not given here.

Experiments:
Human alphaherpesvirus 1 [1] = experiment: Inhibitory activity against HSV-1 in vero cells; type: functional, herpes simplex virus; conditions: Human alphaherpesvirus 1, Vero; read-out: ED50 (the source's name)
In short: (§1)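 Plaque-elimination assay. Cells were infected with 50–100 PFU of HSV-1 (KOS) or HSV-2 (186 or plaque-purified 186 stocks, 333, G) and adsorbed for 1 h, then overlaid with 0.5% FCS medium ± compound, in duplicate. After 2 days, wells were crystal-violet stained and plaques counted by eye; ED50 was taken from a sigmoidal nonlinear fit.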

Human alphaherpesvirus 2 [2] = experiment: Inhibitory activity against HSV-2 in vero cells; type: functional, herpes simplex virus; conditions: Human alphaherpesvirus 2, Vero; read-out: ED50 (the source's name); in short: as §1
Vero = experiment: In vitro cytotoxic concentration in vero cells.; type: functional; conditions: Chlorocebus sabaeus
In short: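 Vero cell replication was measured by sulforhodamine B dye binding after 2 days of continuous compound exposure. CC50 is the concentration giving 50% inhibition relative to untreated control, calculated by nonlinear regression with a sigmoidal fit to dose-response data.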

[3] = Therapeutic index (vero CC50/ED50) against HSV-1; conditions: herpes simplex virus, Vero cells; read-out: TI
In short: (§2)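 Selectivity (TI) was calculated as Vero CC50 (SRB assay, 2 days continuous treatment) divided by plaque-reduction ED50 against the given HSV strain in Vero cells, using 50–100 PFU inoculum and a 2-day incubation.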

[4] = Therapeutic index (vero CC50/ED50) against HSV-2; NA= not active; conditions: herpes simplex virus; in short: as §2
[5] = Therapeutic index (vero CC50/ED50) against HSV-2; conditions: herpes simplex virus, Vero cells; read-out: TI; in short: as §2
Human alphaherpesvirus 2 [6] = experiment: Inhibitory activity against HSV-2 in vero cells; NA= not active; type: functional, organism-based; conditions: herpes simplex virus; in short: as §1
Human alphaherpesvirus 1 [7] = experiment: Inhibitory activity against HSV-1 in vero cells; NA= not active; type: functional, organism-based; conditions: herpes simplex virus; in short: as §1
herpes simplex virus [8] = experiment: Anti-HSV activity against HSV-2 (186) strain; type: functional; in short: as §1
herpes simplex virus [9] = experiment: Anti-HSV activity against HSV-2 (186, c2) strain; type: functional; in short: as §1
herpes simplex virus [10] = experiment: Anti-HSV activity against HSV-1 (KOS) strain; type: functional; in short: as §1
[11] = Therapeutic index against HSV-2 (186, c2); conditions: herpes simplex virus; read-out: TI; in short: as §2
[12] = Therapeutic index against HSV-2 (333); conditions: herpes simplex virus; read-out: TI; in short: as §2
[13] = Therapeutic index against HSV-2 (G); conditions: herpes simplex virus; read-out: TI; in short: as §2
herpes simplex virus [14] = experiment: Anti-HSV activity against HSV-2 (333) strain; type: functional; in short: as §1
herpes simplex virus [15] = experiment: Anti-HSV activity against HSV-2 (G) strain; type: functional; in short: as §1
[16] = Therapeutic index against HSV-2 (186, c4); conditions: herpes simplex virus; read-out: TI; in short: as §2
[17] = Therapeutic index against HSV-1 (KOS); conditions: herpes simplex virus; read-out: TI; in short: as §2
herpes simplex virus [18] = experiment: Anti-HSV activity against HSV-2 (186, c4) strain; type: functional; in short: as §1
Human alphaherpesvirus 2 [19] = experiment: Inhibitory activity against HSV-2 in vero cells; NA= not active, at 50 uM no toxicity; type: functional, organism-based; conditions: herpes simplex virus; in short: as §1
Human alphaherpesvirus 1 [20] = experiment: Inhibitory activity against HSV-1 in vero cells; NA= not active at 100 uM; type: functional, organism-based; conditions: herpes simplex virus; in short: as §1

SMILES: COc1cc(O)c2c(=O)c3cccc(Cl)c3n(C)c2c1
- pEC50 (Human alphaherpesvirus 1 [1]): < 4.00
- pEC50 (Human alphaherpesvirus 2 [2]): < 4.30
- CC50 (Vero): > 100 µM

SMILES: O=C(O)CP(=O)(O)O [FOSFONET]
- pEC50 (Human alphaherpesvirus 1 [1]): 3.62
- selectivity ratio [3]: 29
- CC50 (Vero): 3500 µM

SMILES: O=c1c2ccc(Cl)cc2[nH]c2cc(O)cc(O)c12
- TI [4]: Not Active
- pEC50 (Human alphaherpesvirus 1 [1]): 5.00
- selectivity ratio [3]: 3
- CC50 (Vero): 29 µM

SMILES: Cc1cccc2c(O)c3c(O)cc(O)cc3nc12
- pEC50 (Human alphaherpesvirus 1 [1]): 5.10
- selectivity ratio [3]: 4
- pEC50 (Human alphaherpesvirus 2 [2]): 4.82
- selectivity ratio [5]: 2.1
- CC50 (Vero): 32 µM

SMILES: Oc1cc(O)c2c(O)c3cc(O)ccc3nc2c1
- pEC50 (Human alphaherpesvirus 1 [1]): 4.82
- selectivity ratio [3]: 2.7
- CC50 (Vero): 40 µM

SMILES: O=c1c2ccccc2[nH]c2cc(O)cc(O)c12
- pEC50 (Human alphaherpesvirus 1 [1]): 4.35
- selectivity ratio [3]: 1.5
- CC50 (Vero): 68 µM

SMILES: Oc1cc(O)c2c(O)c3cc(Cl)cc(Cl)c3nc2c1
- pEC50 (Human alphaherpesvirus 1 [1]): 4.92
- selectivity ratio [3]: > 5
- pEC50 (Human alphaherpesvirus 2 [2]): 4.70
- selectivity ratio [5]: > 8.3
- CC50 (Vero): > 100 µM

SMILES: O=c1c2c(O)cc(O)cc2[nH]c2cccc(Cl)c12
- pEC50 (Human alphaherpesvirus 1 [1]): 5.00
- selectivity ratio [3]: 7
- CC50 (Vero): 70 µM

SMILES: COc1cc(O)c2c(=O)c3cccc(Cl)c3[nH]c2c1
- pEC50 (Human alphaherpesvirus 1 [1]): < 4.30
- ED50 (Human alphaherpesvirus 2 [6]): inactive
- CC50 (Vero): > 100 µM

SMILES: Cc1cccc2nc3cc(O)cc(O)c3c(O)c12
- pEC50 (Human alphaherpesvirus 1 [1]): 4.36
- selectivity ratio [3]: 1.4
- CC50 (Vero): 60 µM

SMILES: O=c1c2cccc(Cl)c2[nH]c2cc(O)cc(O)c12
- TI [4]: Not Active
- pEC50 (Human alphaherpesvirus 1 [1]): 5.40
- selectivity ratio [3]: 13
- pEC50 (Human alphaherpesvirus 2 [2]): < 4.52
- CC50 (Vero): 60 µM

SMILES: COc1cc(O)c2c(O)c3cccc(OC)c3nc2c1
- pEC50 (Human alphaherpesvirus 2 [2]): < 4.30
- CC50 (Vero): > 50 µM

SMILES: Cc1cc(O)c2c(=O)c3cccc(Cl)c3[nH]c2c1
- ED50 (Human alphaherpesvirus 1 [7]): inactive
- ED50 (Human alphaherpesvirus 2 [6]): inactive
- CC50 (Vero): 13 µM

SMILES: COc1cc(O)c2c(O)c3cc(OC)ccc3nc2c1
- pEC50 (Human alphaherpesvirus 2 [2]): < 5.00
- CC50 (Vero): > 50 µM

SMILES: COc1cc(O)c2c(O)c3cc(O)ccc3nc2c1
- pEC50 (Human alphaherpesvirus 2 [2]): > 5.00
- CC50 (Vero): 25 µM

SMILES: O=c1c2cc(Cl)ccc2[nH]c2cc(O)cc(O)c12
- pEC50 (Human alphaherpesvirus 1 [1]): 4.80
- selectivity ratio [3]: 3.5
- pEC50 (Human alphaherpesvirus 2 [2]): 4.82
- selectivity ratio [5]: 3.5
- CC50 (Vero): 52 µM

SMILES: COc1cccc2c(O)c3c(O)cc(O)cc3nc12
- ED50 (herpes simplex virus [8]): 0.6 µM
- ED50 (herpes simplex virus [9]): 0.6 µM
- ED50 (herpes simplex virus [10]): 2.2 µM
- selectivity ratio [11]: 50
- selectivity ratio [12]: 43
- selectivity ratio [13]: 60
- pEC50 (Human alphaherpesvirus 1 [1]): 5.66
- ED50 (herpes simplex virus [14]): 0.7 µM
- selectivity ratio [3]: 13
- ED50 (herpes simplex virus [15]): 0.5 µM
- selectivity ratio [16]: 25
- selectivity ratio [17]: 14
- pEC50 (Human alphaherpesvirus 2 [2]): 6.22
- selectivity ratio [5]: 50
- CC50 (Vero): 30 µM
- ED50 (herpes simplex virus [18]): 1.2 µM

SMILES: COc1cc(O)c2c(O)c3cccnc3nc2c1
- ED50 (Human alphaherpesvirus 2 [19]): inactive
- CC50 (Vero): 5.5 µM

SMILES: Cn1c2cc(O)cc(O)c2c(=O)c2cccc(Cl)c21
- pEC50 (Human alphaherpesvirus 1 [1]): < 4.30
- pEC50 (Human alphaherpesvirus 2 [2]): < 4.52
- CC50 (Vero): 50 µM

SMILES: O=c1c2cccc(Cl)c2[nH]c2cc3ccccc3c(O)c12
- ED50 (Human alphaherpesvirus 1 [20]): inactive
- CC50 (Vero): > 100 µM

SMILES: Nc1nc2c(ncn2COCCO)c(=O)[nH]1 [ACYCLOVIR]
- pEC50 (Human alphaherpesvirus 1 [1]): 6.30
- selectivity ratio [3]: > 800
- pEC50 (Human alphaherpesvirus 2 [2]): 5.60
- selectivity ratio [5]: > 160
- CC50 (Vero): > 400 µM
